According to ChEMBL document CHEMBL5649170, “Sustained microglial depletion with CSF1R inhibitor impairs parenchymal plaque development in an Alzheimer's disease model” (Nat Commun, 2019):
Activity calls are given as the source filed them. The rule behind the calls is not given here.

Tests used:
[1] = Toxicity in wildtype mouse assessed as number of platform entry at 1200 ppm administered as rodent chow for 10 to 24 weeks by Morris water maze test (reference value: 0 to 5); conditions: in vivo, po, time 10-24 weeks
[2] = Effect on Cst7 gene expression in 5XFAD mouse hippocampus at 1200 ppm administered as rodent chow starting from 1.5 months and measured after 7 months by RNA-Seq analysis (reference value: 14.615 to 34.909 RPKM); format: functional; conditions: route po, time 5.5 months, 4015 h
[3] = Effect on Clec7a gene expression in wild type mouse hippocampus at 1200 ppm administered as rodent chow starting from 1.5 months and measured after 7 months by RNA-Seq analysis (reference value: 0.034 to 0.503 RPKM); format: functional; conditions: route po, time 5.5 months, 4015 h
Outline: (§1)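 WT and 5xFAD mice were treated with 1200 ppm PLX5622 chow or control chow from 1.5 to 7 months of age. Brains were microdissected into cortex, hippocampus and thalamus, and RNA was extracted from tissue powder. Whole-transcriptome RNA-Seq libraries were sequenced, with n = 4 per group per region (48 samples).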

[4] = AUC (0 to 24 hrs) in mouse brain at 300 ppm administered as rodent chow for 14 days; format: ADME, tissue-based; conditions: route po, time 14 day
Mus musculus [5] = experiment: Effect on APP processing pathway in wildtype mouse assessed as full length APP protein signal intensity in cortex at 1200 ppm administered as rodent starting from 1.5 months and measured after 7 months (reference value: 0.124 to 27.917 %); format: functional; conditions: route po, time 5.5 months, 4015 h
Aurora kinase B = Aurora kinase B (Homo sapiens, UniProt Q96GD4); experiment: Inhibition of AURKB (unknown origin)
[6] = Ratio of drug concentration in brain to plasma in mouse at 300 ppm administered as rodent chow for 14 days; format: ADME, cell-free; conditions: route po, time 14 day, read-out: BPR
[7] = Prevention of Dynll1 gene downregulation in 5XFAD mouse hippocampus assessed as percent change in Reads Per kilo base per Million mapped reads at 1200 ppm administered as rodent chow starting from 1.5 months and measured after 7 months by RNA-Seq analysis (reference value: 79.087 to 86.108 %); format: functional; conditions: route po, time 5.5 months, 4015 h
Mus musculus [8] = experiment: Prevention of immune pathway related gene upregulation in 5XFAD mouse hippocampus assessed as percent change in Reads Per kilo base per Million mapped reads at 1200 ppm administered as rodent chow starting from 1.5 months and measured after 7 months by GO enrichment analysis; format: functional, tissue-based; conditions: route po, time 5.5 months
[9] = AUC (0 to infinity) in dog at 1.00 mg/kg, iv administered as single dose; format: ADME, organism-based, Canis lupus familiaris; conditions: in vivo
[10] = Effect on C1qa gene expression in wild type mouse cortex at 1200 ppm administered as rodent chow starting from 1.5 months and measured after 7 months by RNA-Seq analysis (reference value: 16.071 to 20.526 RPKM); format: functional; conditions: route po, time 5.5 months, 4015 h; outline: as §1
[11] = Toxicity in wildtype mouse assessed as time spent in perimeter zone at 1200 ppm administered as rodent chow for 10 to 24 weeks by Open field test (reference value: 223.8 to 267.6 sec); conditions: in vivo, po, time 10-24 weeks
[12] = target: Casein kinase I isoform delta (Homo sapiens, UniProt P48730); experiment: Inhibition of CSNK1D (unknown origin)
[13] = target: Leukocyte tyrosine kinase receptor (Homo sapiens, UniProt P29376); experiment: Inhibition of LTK (unknown origin)
Mus musculus [14] = experiment: Antialzheimer activity in 5XFAD mouse assessed as number of GFAP positive cell per FOV in retro spinal cortex at 1200 ppm administered as rodent chow for 10 to 24 weeks by immunolabelling based confocal microscopic analysis (reference value: 217 to 477); format: functional; conditions: route po, time 10-24 weeks
Mus musculus [15] = experiment: Antialzheimer activity in 5XFAD mouse assessed as amyloidbeta42 level in detergent soluble cortex fraction measured per microgram protein at 1200 ppm administered as rodent chow starting from 1.5 months and measured after 7 months by ELISA (reference value: 0 to 0.239 pg); format: functional; conditions: route po, time 5.5 months, 4015 h
Outline: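 PLX5622 at 1200 ppm in chow given to 5xFAD mice from 1.5 months to 4 or 7 months of age; cortex and thalamus homogenized in TPER (detergent-soluble), pellets re-homogenized in 70% formic acid and spun 100,000 g, 1 h, 4 °C (insoluble); protein by Bradford/Lowry; Aβ species measured by Meso Scale electrochemiluminescence immunoassay, normalized to protein; n = 7–8 per group at 7 months.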

[16] = target: Calcium/calmodulin-dependent protein kinase type 1D (Homo sapiens, UniProt Q8IU85); experiment: Inhibition of CAMK1D (unknown origin)
Mus musculus [17] = experiment: Prevention of Cx3cr1 gene upregulation in 5XFAD mouse hippocampus at 1200 ppm administered as rodent chow starting from 1.5 months and measured after 7 months by Nanostring analysis; format: functional, tissue-based; conditions: route po, time 5.5 months
Mus musculus [18] = experiment: Antialzheimer activity in 5XFAD mouse assessed as number of This-S positive cells per FOV in […] cortex at 1200 ppm administered as rodent chow starting from 1.5 months to 4 months followed by compound removal and measured after 1 months by immunolabelling based confocal microscopic analysis (reference value: 63 to 124); format: functional; conditions: route po, time 2.5 months, 1825 h
Outline: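 For the repopulation paradigm, 5xFAD mice ate 1200 ppm PLX5622 chow from 1.5 to 4 months of age. Inhibitor chow was then withdrawn, and brains were examined one month later. Sections were stained with Thio-S and immunolabeled for IBA1, then analysed by confocal microscopy in cortical regions.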

[19] = target: Protein kinase C theta type (Homo sapiens, UniProt Q04759); experiment: Inhibition of PRKCQ (unknown origin)
[20] = target: Homeodomain-interacting protein kinase 1 (Homo sapiens, UniProt Q86Z02); experiment: Inhibition of HIPK1 (unknown origin)
Sequence of Homeodomain-interacting protein kinase 1 (Q86Z02 whole entry): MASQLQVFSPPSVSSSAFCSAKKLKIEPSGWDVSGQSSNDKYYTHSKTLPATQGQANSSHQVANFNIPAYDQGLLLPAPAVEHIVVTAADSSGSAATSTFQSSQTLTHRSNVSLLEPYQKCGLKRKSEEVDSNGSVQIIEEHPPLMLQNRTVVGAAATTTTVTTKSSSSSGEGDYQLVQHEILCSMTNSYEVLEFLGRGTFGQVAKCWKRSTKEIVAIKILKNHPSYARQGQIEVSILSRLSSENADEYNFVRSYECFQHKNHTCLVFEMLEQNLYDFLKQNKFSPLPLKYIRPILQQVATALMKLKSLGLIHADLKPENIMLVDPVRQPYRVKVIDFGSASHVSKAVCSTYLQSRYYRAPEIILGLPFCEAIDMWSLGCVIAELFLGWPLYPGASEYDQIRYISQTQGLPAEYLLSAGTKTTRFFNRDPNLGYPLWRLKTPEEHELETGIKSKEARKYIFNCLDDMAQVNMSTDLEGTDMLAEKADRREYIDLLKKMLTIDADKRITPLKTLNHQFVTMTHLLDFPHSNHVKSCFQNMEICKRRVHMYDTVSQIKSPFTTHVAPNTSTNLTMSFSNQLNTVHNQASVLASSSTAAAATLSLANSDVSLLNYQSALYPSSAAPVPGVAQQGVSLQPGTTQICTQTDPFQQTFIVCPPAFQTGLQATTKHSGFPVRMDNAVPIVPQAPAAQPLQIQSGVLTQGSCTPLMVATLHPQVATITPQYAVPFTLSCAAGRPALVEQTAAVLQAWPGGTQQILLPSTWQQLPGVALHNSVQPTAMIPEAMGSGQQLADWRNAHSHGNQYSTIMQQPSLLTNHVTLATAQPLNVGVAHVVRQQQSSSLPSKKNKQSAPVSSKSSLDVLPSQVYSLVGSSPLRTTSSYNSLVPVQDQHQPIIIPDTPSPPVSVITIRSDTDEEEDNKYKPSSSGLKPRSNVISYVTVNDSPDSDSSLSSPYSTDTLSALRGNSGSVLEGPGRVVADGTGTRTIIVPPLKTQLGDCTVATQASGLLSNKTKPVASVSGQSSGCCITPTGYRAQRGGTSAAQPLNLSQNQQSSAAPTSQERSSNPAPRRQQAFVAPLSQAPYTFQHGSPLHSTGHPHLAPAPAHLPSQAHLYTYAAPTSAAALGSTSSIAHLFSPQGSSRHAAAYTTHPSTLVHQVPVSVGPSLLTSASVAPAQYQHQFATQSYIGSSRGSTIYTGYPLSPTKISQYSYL

Sequence of Leukocyte tyrosine kinase receptor (P29376 whole entry): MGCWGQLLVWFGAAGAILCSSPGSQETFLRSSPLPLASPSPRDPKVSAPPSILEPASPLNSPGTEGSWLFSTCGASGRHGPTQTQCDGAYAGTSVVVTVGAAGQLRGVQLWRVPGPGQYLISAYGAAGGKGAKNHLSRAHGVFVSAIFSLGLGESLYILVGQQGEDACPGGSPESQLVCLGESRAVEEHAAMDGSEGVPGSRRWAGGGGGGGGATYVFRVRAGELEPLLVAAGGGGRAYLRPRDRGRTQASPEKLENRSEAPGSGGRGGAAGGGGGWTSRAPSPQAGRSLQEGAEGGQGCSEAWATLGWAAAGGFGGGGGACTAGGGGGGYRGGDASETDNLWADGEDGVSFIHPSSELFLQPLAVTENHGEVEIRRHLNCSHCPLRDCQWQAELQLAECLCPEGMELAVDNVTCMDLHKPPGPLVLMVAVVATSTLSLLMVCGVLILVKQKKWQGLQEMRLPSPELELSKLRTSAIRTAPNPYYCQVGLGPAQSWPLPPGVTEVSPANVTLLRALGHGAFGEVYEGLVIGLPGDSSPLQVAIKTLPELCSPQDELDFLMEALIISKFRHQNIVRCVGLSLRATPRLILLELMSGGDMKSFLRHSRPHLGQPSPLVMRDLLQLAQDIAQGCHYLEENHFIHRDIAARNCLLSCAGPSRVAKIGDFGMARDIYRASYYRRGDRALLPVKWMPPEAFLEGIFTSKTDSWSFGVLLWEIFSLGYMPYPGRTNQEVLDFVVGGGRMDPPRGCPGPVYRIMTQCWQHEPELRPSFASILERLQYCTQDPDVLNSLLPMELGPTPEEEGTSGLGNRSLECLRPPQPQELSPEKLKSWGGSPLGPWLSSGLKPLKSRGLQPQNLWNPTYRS
Sequence of Protein kinase C theta type (Q04759 whole entry): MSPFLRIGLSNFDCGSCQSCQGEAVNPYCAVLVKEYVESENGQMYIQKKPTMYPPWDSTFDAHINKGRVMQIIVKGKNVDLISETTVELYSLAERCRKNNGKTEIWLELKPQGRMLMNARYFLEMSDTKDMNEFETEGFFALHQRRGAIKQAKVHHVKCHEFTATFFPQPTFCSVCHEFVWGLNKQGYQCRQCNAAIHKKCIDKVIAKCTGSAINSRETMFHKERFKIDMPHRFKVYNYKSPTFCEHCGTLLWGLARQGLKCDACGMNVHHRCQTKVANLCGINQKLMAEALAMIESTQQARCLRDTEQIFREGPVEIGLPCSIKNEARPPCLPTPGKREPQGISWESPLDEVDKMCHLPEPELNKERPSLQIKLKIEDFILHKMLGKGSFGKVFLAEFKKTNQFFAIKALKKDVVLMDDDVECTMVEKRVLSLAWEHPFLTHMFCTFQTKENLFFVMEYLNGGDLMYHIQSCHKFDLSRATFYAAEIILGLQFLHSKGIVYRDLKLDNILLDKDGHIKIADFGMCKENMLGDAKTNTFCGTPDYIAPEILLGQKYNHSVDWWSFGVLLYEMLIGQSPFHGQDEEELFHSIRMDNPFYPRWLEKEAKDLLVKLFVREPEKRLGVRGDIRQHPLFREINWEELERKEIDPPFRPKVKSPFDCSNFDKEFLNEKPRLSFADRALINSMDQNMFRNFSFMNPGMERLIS
Sequence of Calcium/calmodulin-dependent protein kinase type 1D (Q8IU85 whole entry): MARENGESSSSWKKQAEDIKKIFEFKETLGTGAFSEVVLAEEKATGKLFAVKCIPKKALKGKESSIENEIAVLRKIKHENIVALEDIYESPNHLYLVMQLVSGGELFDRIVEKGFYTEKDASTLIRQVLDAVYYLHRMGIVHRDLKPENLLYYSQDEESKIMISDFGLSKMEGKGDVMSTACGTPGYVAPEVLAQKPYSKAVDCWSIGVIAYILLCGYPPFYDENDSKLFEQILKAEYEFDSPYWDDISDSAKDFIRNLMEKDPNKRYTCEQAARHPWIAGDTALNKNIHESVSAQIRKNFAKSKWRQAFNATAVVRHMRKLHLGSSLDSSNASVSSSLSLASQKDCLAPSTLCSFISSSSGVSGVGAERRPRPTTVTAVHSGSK
Sequence of Casein kinase I isoform delta (P48730 whole entry, canonical isoform): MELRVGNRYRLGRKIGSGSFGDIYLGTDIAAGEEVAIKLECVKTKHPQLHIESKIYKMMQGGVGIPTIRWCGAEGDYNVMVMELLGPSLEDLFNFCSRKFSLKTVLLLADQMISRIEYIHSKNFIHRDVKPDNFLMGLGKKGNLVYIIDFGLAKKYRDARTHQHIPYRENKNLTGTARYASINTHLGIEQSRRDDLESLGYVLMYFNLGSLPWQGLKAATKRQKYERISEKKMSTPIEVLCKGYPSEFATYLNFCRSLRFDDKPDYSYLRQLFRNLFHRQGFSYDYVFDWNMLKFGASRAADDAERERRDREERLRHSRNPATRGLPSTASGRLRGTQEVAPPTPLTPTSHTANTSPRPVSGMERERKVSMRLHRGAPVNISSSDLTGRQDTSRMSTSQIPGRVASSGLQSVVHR
Sequence of Aurora kinase B (Q96GD4 whole entry): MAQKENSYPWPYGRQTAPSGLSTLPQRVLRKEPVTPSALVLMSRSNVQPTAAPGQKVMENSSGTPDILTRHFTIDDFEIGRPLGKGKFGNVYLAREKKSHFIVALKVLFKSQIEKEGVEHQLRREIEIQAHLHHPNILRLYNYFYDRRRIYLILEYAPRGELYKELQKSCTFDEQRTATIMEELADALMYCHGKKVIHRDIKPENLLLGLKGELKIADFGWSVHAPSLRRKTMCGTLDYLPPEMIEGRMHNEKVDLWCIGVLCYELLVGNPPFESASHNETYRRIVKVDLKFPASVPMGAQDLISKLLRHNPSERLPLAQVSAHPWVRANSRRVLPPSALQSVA

For COc1ncc(F)cc1CNc1ccc(Cc2c[nH]c3ncc(C)cc23)c(F)n1 [PLX-5622], the Activity [1] was 1, the Activity [2] was 2.289 RPKM and the Activity [3] was 0.04 RPKM. It also gave an AUC at 336 h [4] of 23100 ng·h/mL, an Activity (Mus musculus [5]) of 0.823% and an IC50 (Aurora kinase B) greater than 1000 nM. For the same molecule, the Kp at 336 h [6] was 0.22, the Activity [7] was 96.141% and the Activity (Mus musculus [8]) was “Active”. For the same molecule, the AUC(0-inf) [9] was 6230 ng·h/mL, the Activity [10] was 0 RPKM and the Time [11] was 178.5 s. For the same molecule, the IC50 [12] was greater than 1000 nM, the IC50 [13] was greater than 1000 nM and the Activity (Mus musculus [14]) was 92. The Activity (Mus musculus [15]) was 0 pg, the IC50 [16] was greater than 1000 nM and the Activity (Mus musculus [17]) was “Active”. The Activity (Mus musculus [18]) was 60, the IC50 [19] was greater than 1000 nM and the IC50 [20] was greater than 1000 nM.
